Results reported in ChEMBL document CHEMBL1126566, “Studies on analogues of classical antifolates bearing the naphthoyl group in place of benzoyl in the side chain” (J Med Chem, 1993).
Changes are numbered by the printed parent chain.

Key:
CCRF-CEM = assay: (§1) Percent inhibition of Folyl-polyglutamate synthase from CCRF-CEM cells; type: cell-based; set-up: concentration or dose not given beside the values; details: Homo sapiens, dose or concentration not given here
Summary of the method: (§2)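 FPGS was partially purified from CCRF-CEM cells by (NH₄)₂SO₄ fractionation and gel sieving, with no detectable γ-glutamyl hydrolase. Product was separated on DEAE-cellulose. Percent inhibition is reported.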

HL-60 = assay: Tested for the ability to inhibit growth in vitro against HL60; type: functional, cell-based; details: Homo sapiens
Dihydrofolate reductase [1] = target: T1, Dihydrofolate reductase (Pneumocystis carinii, UniProt P16184); assay: Tested for inhibition against Dihydrofolate reductase from Pneumocystis carinii
T1 sequence (P16184 whole entry): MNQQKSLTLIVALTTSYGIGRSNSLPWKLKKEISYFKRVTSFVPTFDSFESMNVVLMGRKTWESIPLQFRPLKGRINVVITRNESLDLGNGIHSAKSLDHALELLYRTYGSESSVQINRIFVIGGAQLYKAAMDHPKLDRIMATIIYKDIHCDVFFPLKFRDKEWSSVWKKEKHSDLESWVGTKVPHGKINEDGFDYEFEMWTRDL

[2] = Activity relative to saturating aminopterine at 100 uM against CCRF-CEM Folyl-polyglutamate synthetase; type: ADME; details: human
Summary of the method: (§3)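 FPGS from CCRF-CEM cells: freeze-thawed lysates fractionated by (NH₄)₂SO₄ (0–40% saturation pellet) and gel sieving, stored at –90 °C in 20% glycerol, free of detectable γ-glutamyl hydrolase. Product was separated on DEAE-cellulose minicolumns. Run in duplicate or triplicate, and each experiment was repeated at least once.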

L1210 [3] = assay: Tested for the ability to inhibit growth in vitro against L1210; type: functional, cell-based; details: Mus musculus
L1210 [4] = assay: Tested for transport into L1210 cells measured as cell influx; type: functional, cell-based, Mus musculus
Dihydrofolate reductase [5] = target: T2, Dihydrofolate reductase (Mus musculus, UniProt P00375); assay: Inhibitory activity of Dihydrofolate reductase in L1210 cells; type: cell-based
T2 sequence (P00375 whole entry): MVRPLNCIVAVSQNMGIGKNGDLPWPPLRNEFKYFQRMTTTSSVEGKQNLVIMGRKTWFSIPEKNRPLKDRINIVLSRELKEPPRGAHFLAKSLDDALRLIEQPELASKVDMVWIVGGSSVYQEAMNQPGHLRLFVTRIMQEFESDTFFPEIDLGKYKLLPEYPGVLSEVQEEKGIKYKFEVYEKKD

CCRF S-180 = assay: Tested for the ability to inhibit growth in vitro against S180; type: functional, cell-based; details: Mus musculus
[6] = target: T3, Folylpolyglutamate synthase, mitochondrial (Mus musculus) (UniProt P48760); assay: Specific activity of L1210 Folyl-polyglutamate synthase
T3 sequence (whole entry): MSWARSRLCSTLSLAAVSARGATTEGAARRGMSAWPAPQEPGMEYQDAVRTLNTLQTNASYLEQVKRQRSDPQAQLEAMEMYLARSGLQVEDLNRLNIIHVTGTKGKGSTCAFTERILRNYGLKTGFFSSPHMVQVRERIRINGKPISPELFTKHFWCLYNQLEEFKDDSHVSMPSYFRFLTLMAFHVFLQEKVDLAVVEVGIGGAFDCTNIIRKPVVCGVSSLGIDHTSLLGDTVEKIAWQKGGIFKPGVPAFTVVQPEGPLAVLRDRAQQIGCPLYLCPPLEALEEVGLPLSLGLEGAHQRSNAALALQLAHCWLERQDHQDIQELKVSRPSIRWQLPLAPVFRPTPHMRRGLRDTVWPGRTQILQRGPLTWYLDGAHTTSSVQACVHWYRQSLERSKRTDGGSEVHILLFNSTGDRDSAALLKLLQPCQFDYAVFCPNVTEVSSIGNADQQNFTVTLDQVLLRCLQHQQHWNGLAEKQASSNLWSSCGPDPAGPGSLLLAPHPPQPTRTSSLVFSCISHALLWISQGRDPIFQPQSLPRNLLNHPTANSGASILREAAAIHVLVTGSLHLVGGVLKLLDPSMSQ
Summary of the method: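 FPGS from L1210 cells was assayed by [³H]glutamate ligation, like the human enzyme assay. Each folate substrate was at 100 μM, and only specific activity was measured.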

[7] = system: Folyl-polyglutamate synthase; assay: Michaelis-Menten constant was determined against CCRF-CEM Folyl-polyglutamate synthase; type: ADME; details: human, folylpolyglutamate synthase from CCRF-CEM cells; summary of the method: as §3
Mus musculus [8] = assay: Antitumor activity against E0771 mammary adenocarcinoma in mice at 6 mg/kg(5 days) was determined and […] at day 7 was reported; type: functional
Summary of the method: (§4)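 E0771 mammary adenocarcinoma implanted in mice, five mice per group. Treatment was given daily for 5 days, starting day 3 after implantation. Tumor volume was calculated as 4/3πr³ and averaged on days 7, 10 and 14. T/C (%) is the treated/control tumor volume. Toxic deaths were recorded.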

Mus musculus [9] = assay: Antitumor activity against E0771 mammary adenocarcinoma in mice at 3 mg/kg(5 days) was determined and tumor volume at day 10 was reported; type: functional
Summary of the method: (§5)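 Mice bearing implanted E0771 mammary adenocarcinoma, five per test group. Dosing was daily for 5 days, starting on day 3 after implantation. Tumor volume (mm³) was calculated as 4/3πr³ and is also expressed as treated/control (%).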

Mus musculus [10] = assay: Antitumor activity against E0771 mammary adenocarcinoma in mice at 3 mg/kg(5 days) was determined and […] at day 14 was reported; type: functional; summary of the method: as §4
Mus musculus [11] = assay: Antitumor activity against E0771 mammary adenocarcinoma in mice at 6 mg/kg(5 days) was determined and tumor volume at day 14 was reported; toxic indicates 4 toxic deaths; type: organism-based; set-up: dose 6 mg/kg; details: in vivo, 120 h; summary of the method: as §4
[12] = as §1; type: cell-based, Homo sapiens; summary of the method: as §2
Mus musculus [13] = assay: Antitumor activity against E0771 mammary adenocarcinoma in mice at 3 mg/kg(5 days) was determined and tumor volume at day 7 was reported; type: functional; summary of the method: as §5
Mus musculus [14] = assay: Antitumor activity against E0771 mammary adenocarcinoma in mice at 6 mg/kg(5 days) was determined and […] at day 10 was reported; type: functional; summary of the method: as §4
Mus musculus [15] = assay: Antitumor activity against E0771 mammary adenocarcinoma in mice at 3 mg/kg(5 days) was determined and tumor volume at day 14 was reported; type: functional; summary of the method: as §5
Mus musculus [16] = assay: Antitumor activity against E0771 mammary adenocarcinoma in mice at 3 mg/kg(5 days) was determined and […] at day 7 was reported; type: functional; summary of the method: as §4
Mus musculus [17] = assay: Antitumor activity against E0771 mammary adenocarcinoma in mice at 6 mg/kg(5 days) was determined and tumor volume at day 7 was reported; type: functional; summary of the method: as §5
Mus musculus [18] = assay: Antitumor activity against E0771 mammary adenocarcinoma in mice at 6 mg/kg(5 days) was determined and tumor volume at day 10 was reported; type: functional; summary of the method: as §5
Mus musculus [19] = assay: Antitumor activity against E0771 mammary adenocarcinoma in mice at 3 mg/kg(5 days) was determined and […] at day 10 was reported; type: functional; summary of the method: as §4
Mus musculus [20] = assay: Antitumor activity against E0771 mammary adenocarcinoma in mice at 6 mg/kg(5 days) was determined and […] at day 14 was reported; toxic indicates 4 toxic deaths; type: organism-based; set-up: dose 6 mg/kg; details: in vivo, 120 h; summary of the method: as §4
Mus musculus [21] = assay: Antitumor activity against E0771 mammary adenocarcinoma in mice at 100 mg/kg(5 days) was determined and […] at day 14 was reported; type: functional
Dihydrofolate reductase [22] = target: T4, Dihydrofolate reductase (Rattus norvegicus, UniProt Q920D2); assay: Tested for inhibition against rat liver DHFR (dihydrofolate reductase)
T4 sequence (Q920D2 whole entry): T2 sequence (P00375 whole entry) with P27L, R85Q, R99K, I115V, G155E, V170I

Mus musculus [23] = assay: Antitumor activity against E0771 mammary adenocarcinoma in mice at 150 mg/kg(5 days) was determined and […] at day 7 was reported; type: functional
Mus musculus [24] = assay: Antitumor activity against E0771 mammary adenocarcinoma in mice at 100 mg/kg(5 days) was determined and tumor volume at day 10 was reported; type: functional; summary of the method: as §5
Mus musculus [25] = assay: Antitumor activity against E0771 mammary adenocarcinoma in mice at 100 mg/kg(5 days) was determined and tumor volume at day 7 was reported; type: functional; summary of the method: as §5
Mus musculus [26] = assay: Antitumor activity against E0771 mammary adenocarcinoma in mice at 150 mg/kg(5 days) was determined and tumor volume at day 10 was reported; type: functional; summary of the method: as §5
Mus musculus [27] = assay: Antitumor activity against E0771 mammary adenocarcinoma in mice at 150 mg/kg(5 days) was determined and […] at day 10 was reported; type: functional
Mus musculus [28] = assay: Antitumor activity against E0771 mammary adenocarcinoma in mice at 150 mg/kg(5 days) was determined and tumor volume at day 7 was reported; type: functional; summary of the method: as §5
Mus musculus [29] = assay: Antitumor activity against E0771 mammary adenocarcinoma in mice at 150 mg/kg(5 days) was determined and […] at day 14 was reported; type: functional
Mus musculus [30] = assay: Antitumor activity against E0771 mammary adenocarcinoma in mice at 150 mg/kg(5 days) was determined and tumor volume at day 14 was reported; type: functional; summary of the method: as §5
Mus musculus [31] = assay: Antitumor activity against E0771 mammary adenocarcinoma in mice at 100 mg/kg(5 days) was determined and […] at day 7 was reported; type: functional
Mus musculus [32] = assay: Antitumor activity against E0771 mammary adenocarcinoma in mice at 100 mg/kg(5 days) was determined and […] at day 10 was reported; type: functional
Dihydrofolate reductase [33] = target: T1, Dihydrofolate reductase; assay: Tested for inhibition against Pneumocystis carinii DHFR (dihydrofolate reductase)
[34] = Ratio of Vmax and Km against CCRF-CEM Folyl-polyglutamate synthetase; type: ADME; details: human
Summary of the method: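 Substrate assay with CCRF-CEM FPGS. Analogue replaced aminopterin at 0–100 μM (0–200 μM for one analogue). Buffer held 5 mM ATP, 10 mM MgCl₂, 4 mM L-[³H]Glu, pH 8.4, 37 °C. Ligated glutamate was separated on DEAE-cellulose. Assays were run in duplicate or triplicate within linear enzyme and time ranges, and each experiment was repeated. Vmax (relative to aminopterin) and Km give V/K.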

Mus musculus [35] = assay: Antitumor activity against E0771 mammary adenocarcinoma in mice at 100 mg/kg(5 days) was determined and tumor volume at day 14 was reported; type: functional; summary of the method: as §5

Structure (SMILES)	inhibition (CCRF-CEM) [%]	IC50 (HL-60) [nM]	Relative Vmax [2]	IC50 (L1210 [3]) [nM]	Ki (L1210 [4]) [nM]	Ki (Dihydrofolate reductase [5]) [nM]	IC50 (CCRF S-180) [nM]	Specific activity (pM hr-1 (mg of protein)-1) [6]	other results
Nc1nc(N)c2cc(CNc3ccc(C(=O)NC(CCC(=O)O)C(=O)O)c4ccccc34)cnc2n1 (centres undefined)	21	1.4	0.01	4.2	1520	0.00365	3.9		IC50 (Dihydrofolate reductase [1]): 0.00053 nM
Nc1nc(N)c2nc(CNc3ccc(C(=O)NC(CCC(=O)O)C(=O)O)c4ccccc34)cnc2n1 (centres undefined)	12	4.6	0.03	6	920	0.00455	5.9	0.41	
Nc1nc(N)c2cc(CNc3ccc(C(=O)NC(CCC(=O)O)C(=O)O)c4ccccc34)ccc2n1 (centres undefined)		0.65		6.1	900	0.0052	3.9		
Nc1nc(N)c2nc(CNc3ccc(C(=O)N[C@@H](CCC(=O)O)C(=O)O)cc3)cnc2n1 [AMINOPTERIN]			1					1.91	Km [7]: 4.1 µM
Cc1c(CNc2ccc(C(=O)NC(CCC(=O)O)C(=O)O)c3ccccc23)cnc2nc(N)nc(N)c12 (centres undefined)		0.74	0.02	3.9	1310	0.00508	3.8		T/C (Mus musculus [8]): 39%; Tumor volume (Mus musculus [9]): 421 mm**3; T/C (Mus musculus [10]): 60%; Tumor volume (Mus musculus [11]): Toxic; IC50 [12]: 69000 nM; Tumor volume (Mus musculus [13]): 113 mm**3; T/C (Mus musculus [14]): 7%; Tumor volume (Mus musculus [15]): 1048 mm**3; T/C (Mus musculus [16]): 51%; Tumor volume (Mus musculus [17]): 87 mm**3; Tumor volume (Mus musculus [18]): 42 mm**3; T/C (Mus musculus [19]): 68%; T/C (Mus musculus [20]): Toxic
Nc1nc(N)c2cc(CNc3ccc(C(=O)NC(CCC(=O)O)C(=O)O)c4c3CCCC4)cnc2n1 (centres undefined)	16	17	0.01	16	600	0.0131	33		
CN(Cc1cnc2nc(N)nc(N)c2n1)c1ccc(C(=O)NC(CCC(=O)O)C(=O)O)c2ccccc12 (centres undefined)	3	3.3	0.27	9	1040	0.00522	9.3	0.18	T/C (Mus musculus [21]): 48%; IC50 (Dihydrofolate reductase [22]): 0.0025 nM; T/C (Mus musculus [23]): 28%; Tumor volume (Mus musculus [24]): 268 mm**3; Tumor volume (Mus musculus [25]): 82 mm**3; Tumor volume (Mus musculus [26]): 144 mm**3; T/C (Mus musculus [27]): 23%; Tumor volume (Mus musculus [28]): 62 mm**3; T/C (Mus musculus [29]): 28%; Tumor volume (Mus musculus [30]): 493 mm**3; T/C (Mus musculus [31]): 37%; T/C (Mus musculus [32]): 43%; Km (Homo sapiens): 82 µM; IC50 (Dihydrofolate reductase [33]): 0.00019 nM; V/K [34]: 0.0033; Tumor volume (Mus musculus [35]): 839 mm**3
CN(Cc1cnc2nc(N)nc(N)c2c1)c1ccc(C(=O)NC(CCC(=O)O)C(=O)O)c2ccccc12 (centres undefined)	23	1.5		2.3	780		1.9		
